# Measurements reported in article PMC3198121 (Journal of Medicinal Chemistry, 2011).
# Experiments:
# Format in all cases: cell-based
# GPR35 [1] = target: T1, GPR35 (Homo sapiens, UniProt Q9HC97); test: DMR agonist assay after shRNA knockdown of GPR35 in HT29; conditions: all compounds at 10 μM; n = 4; mock transfection as control
# In short: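 HT29 cells seeded at 5000/well on biosensor plates, 24 h at 37 °C, then transiently transfected (Effectene, 0.05 μg plasmid DNA) with GPR35 shRNA in GFP-expressing pGFP-V-RS vector or control plasmid. Medium was renewed next day. About 48 h post-transfection, cells were washed into HBSS (20 mM Hepes, pH 7.1) and equilibrated 1 h at 26 °C. Label-free DMR was recorded kinetically after a 2 min baseline and compound addition.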
# GPR35 [2] = target: T1, GPR35; test: DMR agonist assay in HT-29 cells; conditions: for agonist type in DMR assay: compared to zaprinast; for fold decrease in potency relative to 16a: compared with compound 16a
# GPR35 [3] = target: T1, GPR35; test: Tango β-arrestin translocation gene reporter assay in Tango GPR35-bla U2OS cells; conditions: for agonist type in Tango β-arrestin translocation assay: compared to zaprinast; for Tango assays % zaprinast: efficacy relative to zaprinast, Tango GPR35-bla U2OS cells
# GPR35 [4] = target: T1, GPR35; conditions: HT29; for blockage of the compound-induced DMR by compound 17: compound 17 at 64 μM
# GPR35 [5] = target: T1, GPR35; test: Receptor internalization assay in HT29; conditions: HT-29; 1 μM 16a, 10 μM 15a; 1 h at 37 °C
# In short: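 HT29 cells seeded at 10000/well on chamber slides, 24 h at 37 °C, then exposed to compound or matching DMSO for 1 h at 37 °C. Cells were fixed in 4% formaldehyde for 15 min and blocked/permeabilized for 2 h (goat serum, BSA, Triton X-100). Staining used anti-GPR35 T-14 (intracellular epitope, 1:500, 24 h), then Alexa Fluor 594 anti-goat (1:500, 1 h RT), with DAPI nuclei. Read by confocal imaging.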
# GPR35 [6] = target: T1, GPR35; conditions: zaprinast 1 μM in DMSO treated cells; n = 90
# T1 sequence (Q9HC97 whole entry): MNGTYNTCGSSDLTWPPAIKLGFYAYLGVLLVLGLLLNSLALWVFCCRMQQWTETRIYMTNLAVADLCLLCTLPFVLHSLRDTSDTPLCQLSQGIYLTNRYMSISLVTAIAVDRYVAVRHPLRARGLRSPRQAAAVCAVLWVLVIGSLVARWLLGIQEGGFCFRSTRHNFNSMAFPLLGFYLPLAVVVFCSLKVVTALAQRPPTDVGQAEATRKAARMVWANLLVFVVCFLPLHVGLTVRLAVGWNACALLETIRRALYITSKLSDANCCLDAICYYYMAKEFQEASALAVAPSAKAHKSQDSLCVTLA
Compound,effect of shRNA knockdown of GPR35 on the compound-induced DMR (GPR35 [1]),response in Tango assay (GPR35 [3]),agonist type in Tango β-arrestin translocation assay (GPR35 [3]),blockage of the compound-induced DMR by compound 17 (GPR35 [4]),other results
"CC1=C(C#N)C(=C(C#N)C#N)OC1(C)c1ccc(Cl)c(Cl)c1 (centres unmarked) [Compound 1, 2-(3-cyano-5-(3,4-dichlorophenyl)-4,5-dimethylfuran-2(5H)-ylidene)malononitrile]",significantly attenuated,dose-dependent and saturable responses,partial agonist,–,agonist type in DMR assay (GPR35 [2]): full agonist
"CC1=C(C#N)C(=C(C#N)C#N)OC1(c1ccccc1)C(F)(F)F (centres unmarked) [Compound 3, 2-(3-cyano-4-methyl-5-phenyl-5-(trifluoromethyl)furan-2(5H)-ylidene)malononitrile]",–,dose-dependent and saturable responses,partial agonists,–,–
"CC1=C(C#N)C(=C(C#N)C#N)OC1(C)c1ccc(Cl)c(Cl)c1Cl (centres unmarked) [Compound 5, 2-(3-cyano-4,5-dimethyl-5-(2,3,4-trichlorophenyl)furan-2(5H)-ylidene)malononitrile]",–,–,–,only partially suppressed,"fold decrease in potency to trigger DMR signal relative to 1 (GPR35 [2]; DMR EC50, compared with compound 1): 350 fold"
"CC1=C(C#N)C(=C(C#N)C#N)OC12CCCCC2 [Compound 7, 2-(3-cyano-4-methyl-1-oxaspiro[4.5]dec-3-en-2-ylidene)malononitrile]",–,detectable responses,partial agonists,only partially suppressed,Tango assays % zaprinast (GPR35 [3]): weak
"CC1=C(C#N)C(=C(C#N)C#N)OC1(C)c1ccc(F)cc1F (centres unmarked) [Compound 8, 2-(3-cyano-5-(2,4-difluorophenyl)-4,5-dimethylfuran-2(5H)-ylidene)malononitrile]",–,–,–,only partially suppressed,–
"CC1=C(C#N)C(=C(C#N)C#N)OC1(C)C [Compound 9, 2-(3-Cyano-4,5,5-trimethylfuran-2(5H)-ylidene)malononitrile]",significantly attenuated,detectable responses,partial agonists,–,Tango assays % zaprinast (GPR35 [3]): weak
"O=C(O)c1cc2sccc2s1 [Compound 10, Thieno[3,2-b]thiophene-2-carboxylic Acid]",–,detectable responses,partial agonists,–,fold decrease in potency relative to 16a (GPR35 [2]; DMR EC50): over 600 fold
"CCCCCCc1c(C(=O)O)sc2ccsc12 [Compound 11, 3-Hexylthieno[3,2-b]thiophene-2-carboxylic Acid]",–,detectable responses,partial agonists,only partially suppressed,fold decrease in potency relative to 16a (GPR35 [2]; DMR EC50): about 54 fold
"CCCCCCc1csc2cc(C(=O)O)sc12 [Compound 12, 6-Hexylthieno[3,2-b]thiophene-2-carboxylic Acid]",–,detectable responses,partial agonists,–,–
"Cc1csc2c1sc1cc(C(=O)O)sc12 [Compound 13, 5-Methyldithieno[3,2-b:2′,3′-d]thiophene-2-carboxylic Acid]",significantly attenuated,detectable responses,partial agonists,only partially suppressed,–
"CCOC(=O)c1sc2c(Br)csc2c1C [Compound 15a, Ethyl 6-Bromo-3-methylthieno[3,2-b]thiophene-2-carboxylate]",–,–,–,–,internalization of endogenous GPR35 (GPR35 [5]): unable to trigger receptor internalization
"Cc1c(C(=O)O)sc2c(Br)csc12 [Compound 16a, 6-Bromo-3-methylthieno[3,2-b]thiophene-2-carboxylic Acid]",significantly attenuated,dose-dependent and saturable responses,full agonist,–,agonist type in DMR assay (GPR35 [2]): full agonist; internalization of endogenous GPR35 (GPR35 [5]): significant internalization
"CCCCCCCCc1c(C(=O)O)sc2c(Br)csc12 [Compound 16b, 6-Bromo-3-octylthieno[3,2-b]thiophene-2-carboxylic Acid]",–,detectable responses,partial agonists,–,–
"CCCCCCCCCCCc1c(C(=O)O)sc2c(Br)csc12 [Compound 16c, 6-Bromo-3-undecylthieno[3,2-b]thiophene-2-carboxylic Acid]",–,dose-dependent and saturable responses,partial agonists,–,–
"COC(=O)c1cnn(-c2ccc(F)cc2F)c1/C=N/NC(=S)NC(C)(C)C [Compound 17, methyl-5-[(tert-butylcarbamothioylhydrazinylidene)methyl]-1-(2,4-difluorophenyl)-pyrazole-4-carboxylate, reference compound]",–,–,–,–,blockage of the zaprinast DMR by compound 17 (GPR35 [4]; compound 17 at 64 μM (highest dose)): almost completely blocked; DMR agonist activity in HT-29 (GPR35 [2]): did not lead to any detectable DMR
"CCCOc1ccccc1-c1nc2[nH]nnc2c(=O)[nH]1 [zaprinast, reference compound]",significantly attenuated,–,–,–,"DMR assays % zaprinast (GPR35 [2]; efficacy relative to zaprinast, HT-29, DMR amplitude at 8 min post stimulation): 100 ± 5%; DMR amplitude, maximal response (GPR35 [2]; zaprinast 1 μM (saturating dose), about 8 min poststimulation, n = 32): 246 ± 11 pm; Tango assays % zaprinast (GPR35 [3]): 100 ± 7%; zaprinast DMR amplitude in the desensitization step (positive control) (GPR35 [6]): 238 ± 25 pm"
